Experimental data from ChEMBL document CHEMBL3227992, “Glycerides as prodrugs. 1. Synthesis and antiinflammatory activity of 1,3-bis(alkanoyl)-2-(O-acetylsalicyloyl)glycerides (aspirin triglycerides)” (J Med Chem, 1979).
The source made the active and inactive calls. No cut-off for these calls is given here.

Key:
[1] = test system: Rattus norvegicus; assay: Antiinflammatory activity in Sprague-Dawley rat assessed as inhibition of carrageenin-induced hind paw swelling at 394 umol/kg, po administered 2 hrs prior to carrageenin challenge measured after 3 hrs by volumetric transducer analysis relative to aspirin; format: functional
Summary of the method: (§1)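 Male Sprague-Dawley rats (170-200 g) were fasted overnight with water ad libitum. Compounds were suspended in 0.5% (w/v) methylcellulose with a drop of Tween 80 and given orally 2 h before a subplantar injection of 0.1 mL of 1.5% carrageenin. Paw volume was read before and 3 h after injection by immersion in a mercury vessel linked to a volumetric transducer and polygraph.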

[2] = test system: Rattus norvegicus; assay: Ulcerogenicity in Sprague-Dawley rat assessed as gastric lesions at 444 umol/kg, po; format: toxicity, organism-based, Stomach; settings: in vivo
Summary of the method: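 Rats were fasted overnight and dosed orally with compound in 0.5% methylcellulose plus Tween 80. Stomachs were examined for gastric lesions by the Brodie and Hansen method. Lesion incidence counted animals with a lesion of 1 mm or longer, expressed relative to plain aspirin.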

[3] = test system: Rattus norvegicus; assay: Antiinflammatory activity in Sprague-Dawley rat assessed as inhibition of carrageenin-induced hind paw swelling at 444 umol/kg, po administered 2 hrs prior to carrageenin challenge measured after 3 hrs by volumetric transducer analysis relative to aspirin; format: functional; summary of the method: as §1
[4] = test system: Rattus norvegicus; assay: Antiinflammatory activity in Sprague-Dawley rat assessed as inhibition of carrageenin-induced hind paw swelling at 273 umol/kg, po administered 2 hrs prior to carrageenin challenge measured after 3 hrs by volumetric transducer analysis relative to aspirin; format: functional; summary of the method: as §1
[5] = test system: Rattus norvegicus; assay: Antipyretic activity against yeast-induced fever in rat assessed as prolonged duration of action at 1068 umol/kg, po relative to aspirin; format: functional, organism-based
[6] = test system: Rattus norvegicus; assay: Antipyretic activity against yeast-induced fever in rat assessed as delay in onset of activity at 1068 umol/kg, po relative to aspirin; format: functional, organism-based
[7] = test system: Plasma; assay: Prodrug conversion in rat plasma assessed as salicylate level at 1192 umol/kg, po administered as emulsified solution measured after 1 to 6 hrs; format: ADME, organism-based; settings: in vivo
Summary of the method: (§2)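 Rats were dosed orally, with the glyceride given as an emulsion. Plasma salicylate was followed from 15 min to 24 h after dosing and reported as mean levels. Absorption was estimated by comparing mean areas under the plasma salicylate curves with those after aspirin.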

[8] = test system: Plasma; assay: Prodrug conversion in rat plasma assessed as salicylate level at 1192 umol/kg, po administered as emulsified solution measured after 24 hrs; format: ADME, organism-based; settings: in vivo; summary of the method: as §2
[9] = Drug absorption in rat at 1192 umol/kg, po administered as emulsified solution; format: ADME, organism-based; settings: in vivo, read-out: Drug absorption; summary of the method: as §2
[10] = test system: Rattus norvegicus; assay: Antiinflammatory activity in Sprague-Dawley rat assessed as inhibition of carrageenin-induced hind paw swelling at 323 umol/kg, po administered 2 hrs prior to carrageenin challenge measured after 3 hrs by volumetric transducer analysis relative to aspirin; format: functional; summary of the method: as §1
[11] = test system: Plasma; assay: Prodrug conversion in rat plasma assessed as salicylate level at 594 umol/kg, po measured after 24 hrs; format: ADME, organism-based; settings: in vivo; summary of the method: as §2
[12] = test system: Plasma; assay: Prodrug conversion in rat plasma assessed as salicylate level at 594 umol/kg, po measured after 15 mins; format: ADME, organism-based; settings: in vivo, 0.25 h; summary of the method: as §2

CCCCCCCC(=O)OCC(COC(=O)CCCCCCC)OC(=O)c1ccccc1OC(C)=O
inhibition in vivo at 394 µmol/kg [1]: 60%

CC(=O)OCC(COC(C)=O)OC(=O)c1ccccc1OC(C)=O
Activity [2]: Toxic | inhibition in vivo at 444 µmol/kg [3]: 48%

CCCCCCCCCCCCCCCC(=O)OCC(COC(=O)CCCCCCCCCCCCCCC)OC(=O)c1ccccc1OC(C)=O
inhibition in vivo at 273 µmol/kg [4]: 12%

CCCC(=O)OCC(COC(=O)CCC)OC(=O)c1ccccc1OC(C)=O
Activity [2]: Non-toxic | inhibition in vivo at 444 µmol/kg [3]: 92%

CCCCCCCCCC(=O)OCC(COC(=O)CCCCCCCCC)OC(=O)c1ccccc1OC(C)=O
Activity [5]: Active | Activity [6]: Active | Activity [2]: Non-toxic | inhibition in vivo at 444 µmol/kg [3]: 80% | Drug metabolism [7]: 219 µg/mL | Drug metabolism [8]: 61 µg/mL | Fa [9]: 100%

CCCCCCCCCCCC(=O)OCC(COC(=O)CCCCCCCCCCC)OC(=O)c1ccccc1OC(C)=O
inhibition in vivo at 323 µmol/kg [10]: 44%

CC(=O)Oc1ccccc1C(=O)O [ASPIRIN]
Drug metabolism [11]: 24 µg/mL | Drug metabolism [12]: 196 µg/mL | Activity [2]: Toxic
